Results taken from ChEMBL document CHEMBL1240360, “TMC278, a next-generation nonnucleoside reverse transcriptase inhibitor (NNRTI), active against wild-type and NNRTI-resistant HIV-1” (Antimicrob Agents Chemother, 2010).
pEC50: −log10 of the molar value.

Columns and labels:
[1] = system: Human immunodeficiency virus 1; test: Antiviral activity against Human immunodeficiency virus 1 subtype E isolate 92TH006 infected in human PBMC cells by cell based assay; details: Human immunodeficiency virus 1, subtype E 92TH006, PBMC
[2] = system: Human immunodeficiency virus 1; test: Antiviral activity against Human immunodeficiency virus 1 subtype D infected in human MT4 cells assessed as reduction in virus induced cytopathicity; assay type: functional, organism-based
In short: (§1)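 Recombinant viruses were made by recombining patient-derived HIV-1 RT-PR sequences into an RT-PR-deleted HXB2 proviral clone transfected into MT4 cells. Subtype was assigned from PR/RT sequence by Smith-Waterman alignment to HXB2. MT4 cells (1.5 × 10^5/ml) were infected at MOI 0.01 with serially diluted compound for 5 days at 37°C. Viability was read by MTT and EC50 derived.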

[3] = system: Human immunodeficiency virus 1; test: Antiviral activity against Human immunodeficiency virus 1 subtype C isolate 92BR025 infected in human PBMC cells by cell based assay; details: Human immunodeficiency virus 1, subtype C isolate 92BR025, PBMC
MT4 = test: Cytotoxicity against human MT4 cells by cell based assay
In short: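 Cytotoxicity in MT4 cells from cell-based assays gave a 50% cytotoxic concentration, reported as a median with first- to third-quartile values over the stated number of experiments.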

[4] = system: Human immunodeficiency virus 1; test: Antiviral activity against Human immunodeficiency virus 1 subtype B isolate WEJO infected in human PBMC cells by cell based assay
[5] = system: Human immunodeficiency virus 1; test: Antiviral activity against Human immunodeficiency virus 1 subtype G isolate G3 infected in human PBMC cells by cell based assay; details: Human immunodeficiency virus 1, subtype G isolate G3, PBMC
[6] = system: Human immunodeficiency virus 1; test: Antiviral activity against Human immunodeficiency virus 1 subtype F isolate 93BR029 infected in human PBMC cells by cell based assay; details: Human immunodeficiency virus 1, subtype F isolate 93BR029, PBMC
[7] = system: Human immunodeficiency virus 1; test: Antiviral activity against Human immunodeficiency virus 1 subtype BG infected in human MT4 cells assessed as reduction in virus induced cytopathicity; assay type: functional, organism-based; in short: as §1
[8] = system: Human immunodeficiency virus 1; test: Antiviral activity against Human immunodeficiency virus 1 subtype F isolate 93BR019 infected in human PBMC cells by cell based assay; details: Human immunodeficiency virus 1, subtype F isolate 93BR019, PBMC
[9] = system: Human immunodeficiency virus 1; test: Antiviral activity against Human immunodeficiency virus 1 subtype C isolate 93MW959 infected in human PBMC cells by cell based assay; details: Human immunodeficiency virus 1, subtype C isolate 93MW959, PBMC
[10] = system: Human immunodeficiency virus 1; test: Antiviral activity against Human immunodeficiency virus 1 3B infected in human MT4 cells assessed as reduction in virus induced cytopathicity; assay type: functional, organism-based
In short: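 MT4 cells (1.5 × 10^5/ml) infected with HIV-1 IIIB at MOI 0.01 and added to serially diluted compound. Cultures incubated 5 days at 37°C under 5% CO2. Cell viability, as protection from virus-induced killing, read by MTT tetrazolium colorimetry. EC50 reported as median with first to third quartiles over n experiments.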

[11] = system: Human immunodeficiency virus 1; test: Antiviral activity against Human immunodeficiency virus 1 subtype AG infected in human MT4 cells assessed as reduction in virus induced cytopathicity; assay type: functional, organism-based; in short: as §1
[12] = system: Human immunodeficiency virus 1; test: Antiviral activity against Human immunodeficiency virus 1 subtype (H) infected in human MT4 cells assessed as reduction in virus induced cytopathicity; assay type: functional, organism-based; in short: as §1
[13] = system: Human immunodeficiency virus 1; test: Antiviral activity against Human immunodeficiency virus 1 subtype D isolate 92UG035 infected in human PBMC cells by cell based assay; details: Human immunodeficiency virus 1, subtype D 92UG035, PBMC
[14] = system: Human immunodeficiency virus 1; test: Antiviral activity against Human immunodeficiency virus 1 subtype B isolate JR-CSF infected in human PBMC cells by cell based assay
[15] = system: Human immunodeficiency virus 1; test: Antiviral activity against Human immunodeficiency virus 1 subtype A isolate 92RW020 infected in human PBMC cells by cell based assay; details: Human immunodeficiency virus 1, subtype A isolate 92RW020, PBMC
[16] = system: Human immunodeficiency virus 1; test: Antiviral activity against Human immunodeficiency virus 1 subtype G isolate JV1083 infected in human PBMC cells by cell based assay; details: Human immunodeficiency virus 1, subtype G isolate JV1083, PBMC
[17] = system: Human immunodeficiency virus 1; test: Antiviral activity against Human immunodeficiency virus 1 subtype G isolate RU132 infected in human PBMC cells by cell based assay; details: Human immunodeficiency virus 1, subtype G isolate RU132, PBMC
[18] = system: Human immunodeficiency virus 1; test: Antiviral activity against Human immunodeficiency virus 1 subtype O isolate BCF03 infected in human PBMC cells by cell based assay; details: Human immunodeficiency virus 1, subtype O isolate BCF03, PBMC
[19] = system: Human immunodeficiency virus 1; test: Antiviral activity against Human immunodeficiency virus 1 subtype B isolate 93BR021 infected in human PBMC cells by cell based assay; details: Human immunodeficiency virus 1, subtype B isolate 93BR021, PBMC
[20] = system: Human immunodeficiency virus 1; test: Antiviral activity against Human immunodeficiency virus 1 subtype E isolate 93TH073 infected in human PBMC cells by cell based assay; details: Human immunodeficiency virus 1, subtype E 93TH073, PBMC
[21] = system: Human immunodeficiency virus 1; test: Antiviral activity against Human immunodeficiency virus 1 subtype G infected in human MT4 cells assessed as reduction in virus induced cytopathicity; assay type: functional, organism-based; in short: as §1
[22] = system: Human immunodeficiency virus 1; test: Antiviral activity against Human immunodeficiency virus 1 subtype D isolate 92UG001 infected in human PBMC cells by cell based assay; details: Human immunodeficiency virus 1, subtype D isolate 92UG001, PBMC
[23] = system: Human immunodeficiency virus 1; test: Antiviral activity against Human immunodeficiency virus 1 subtype C infected in human MT4 cells assessed as reduction in virus induced cytopathicity; assay type: functional, organism-based; in short: as §1
[24] = system: Human immunodeficiency virus 1; test: Antiviral activity against Human immunodeficiency virus 1 subtype A isolate 92UG029 infected in human PBMC cells by cell based assay; details: Human immunodeficiency virus 1, subtype A isolate 92UG029, PBMC
[25] = system: Human immunodeficiency virus 1; test: Antiviral activity against Human immunodeficiency virus 1 subtype D isolate 92UG024 infected in human PBMC cells by cell based assay; details: Human immunodeficiency virus 1, subtype D 92UG024, PBMC
[26] = system: Human immunodeficiency virus 1; test: Antiviral activity against Human immunodeficiency virus 1 subtype O isolate BCF02 infected in human PBMC cells by cell based assay; details: Human immunodeficiency virus 1, subtype O isolate BCF02, PBMC
[27] = system: Human immunodeficiency virus 1; test: Antiviral activity against Human immunodeficiency virus 1 subtype F isolate 93BR020 infected in human PBMC cells by cell based assay; details: Human immunodeficiency virus 1, subtype F isolate 93BR020, PBMC
[28] = system: Human immunodeficiency virus 1; test: Antiviral activity against Human immunodeficiency virus 1 subtype O misolate BCF01 infected in human PBMC cells by cell based assay; details: Human immunodeficiency virus 1, subtype O isolate BCF01, PBMC
[29] = system: Human immunodeficiency virus 2; test: Antiviral activity against Human immunodeficiency virus 2 ROD infected in human MT4 cells assessed as reduction in virus induced cytopathicity; assay type: functional, organism-based; details: Human immunodeficiency virus 2, ISOLATE ROD
In short: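 MT4 cells (1.5 × 10^5/ml) infected with HIV (MOI 0.01) were added to serial compound dilutions and incubated 5 days at 37°C in 5% CO2. Protection from virus-induced cell death was read by MTT tetrazolium colorimetry, giving an EC50 in micromolar.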

[30] = system: Human immunodeficiency virus 1; test: Antiviral activity against Human immunodeficiency virus 1 subtype A isolate 92UG037 infected in human PBMC cells by cell based assay; details: Human immunodeficiency virus 1, subtype A isolate 92UG037, PBMC
[31] = system: Human immunodeficiency virus 1; test: Antiviral activity against Human immunodeficiency virus 1 subtype C isolate 93IN101 infected in human PBMC cells by cell based assay; details: Human immunodeficiency virus 1, subtype C isolate 93IN101, PBMC
[32] = system: Human immunodeficiency virus 1; test: Antiviral activity against Human immunodeficiency virus 1 subtype A1 infected in human MT4 cells assessed as reduction in virus induced cytopathicity; assay type: functional, organism-based; details: Human immunodeficiency virus 1, subtype A1, MT4; in short: as §1
[33] = system: Human immunodeficiency virus 1; test: Antiviral activity against Human immunodeficiency virus 1 subtype E isolate CMU08 infected in human PBMC cells by cell based assay; details: Human immunodeficiency virus 1, subtype E isolate CMU08, PBMC
[34] = system: Human immunodeficiency virus 1; test: Antiviral activity against Human immunodeficiency virus 1 subtype F1 infected in human MT4 cells assessed as reduction in virus induced cytopathicity; assay type: functional, organism-based; details: Human immunodeficiency virus 1, subtype F1, MT4; in short: as §1
[35] = system: Human immunodeficiency virus 1; test: Antiviral activity against Human immunodeficiency virus 1 subtype AE infected in human MT4 cells assessed as reduction in virus induced cytopathicity; assay type: functional, organism-based; in short: as §1

## Cc1cc(C#N)cc(C)c1Oc1nc(Nc2ccc(C#N)cc2)nc(N)c1Br [ETRAVIRINE]
[1]
  pEC50: 9.30
[2]
  pEC50: 8.95
[3]
  pEC50: 8.77
MT4
  Activity: > 64 µM
[4]
  pEC50: 9.37
[5]
  pEC50: 9.18
[6]
  pEC50: 8.97
[7]
  pEC50: 9.17
[8]
  pEC50: 9.34
[9]
  pEC50: 9.00
[10]
  pEC50: 8.56
[11]
  pEC50: 9.34
[12]
  pEC50: 9.29
[13]
  pEC50: 9.36
[14]
  pEC50: 8.99
[15]
  pEC50: 9.32
[16]
  pEC50: 8.84
[17]
  pEC50: 8.77
[18]
  pEC50: 6.83
[19]
  pEC50: 8.87
[20]
  pEC50: 9.68
[21]
  pEC50: 9.62
[22]
  pEC50: 9.05
[23]
  pEC50: 9.28
[24]
  pEC50: 8.84
[25]
  pEC50: 8.50
[26]
  pEC50: 7.28
[27]
  pEC50: 8.97
[28]
  pEC50: 7.79
[29]
  pEC50: 5.25
[30]
  pEC50: 8.85
[31]
  pEC50: 8.57
[32]
  pEC50: 8.86
[33]
  pEC50: 8.46
[34]
  pEC50: 9.46
[35]
  pEC50: 9.19

## Cc1ccnc2c1NC(=O)c1cccnc1N2C1CC1 [NEVIRAPINE]
[2]
  pEC50: 7.62
MT4
  Activity: > 32 µM
[7]
  pEC50: 7.59
[10]
  pEC50: 7.47
[11]
  pEC50: 7.84
[12]
  pEC50: 7.47
[21]
  pEC50: 7.61
[23]
  pEC50: > 8.31
[29]
  pEC50: < 4.51
[32]
  pEC50: 8.03
[34]
  pEC50: 7.83
[35]
  pEC50: 8.05
